Laboratory results as given in ChEMBL document CHEMBL1139032, “Design and modular parallel synthesis of a MCR derived alpha-helix mimetic protein-protein interaction inhibitor scaffold” (Bioorg Med Chem Lett, 2006).
Activity calls are given as the source filed them. The calls are words filed in the database; no cut-off is given here.

Columns and labels:
[1] = molecular target: Apoptosis regulator Bcl-2 (Homo sapiens) (UniProt P10415); assay: Inhibition of Bcl2 by FP assay
In short: (§1)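 Run in 20 mM potassium phosphate pH 7.4 with 1 mM EDTA, 50 mM NaCl and 0.05% Pluronic F-68, at 10% final DMSO. Polarization read at ex 485/em 535 nm after 2 h at room temperature.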

HL-60 = assay: Antiproliferative activity against HL60 cells by WST-1 assay; conditions: Homo sapiens
Bcl-2-like protein 2 = molecular target: T1, Bcl-2-like protein 2 (Homo sapiens, UniProt Q92843); assay: Inhibition of Bclw by FP assay; in short: as §1
T1 sequence (Q92843 whole entry): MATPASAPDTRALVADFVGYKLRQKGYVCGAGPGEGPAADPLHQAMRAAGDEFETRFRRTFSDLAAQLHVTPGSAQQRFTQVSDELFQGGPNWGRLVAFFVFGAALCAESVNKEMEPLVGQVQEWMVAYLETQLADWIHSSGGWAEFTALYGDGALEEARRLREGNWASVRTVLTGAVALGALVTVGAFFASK

[2] = molecular target: Bcl-2-like protein 1 (Homo sapiens) (UniProt Q07817); assay: Inhibition of BclXL by FP assay; in short: as §1
Sequence of Bcl-2-like protein 1 (Homo sapiens) (Q07817 whole entry): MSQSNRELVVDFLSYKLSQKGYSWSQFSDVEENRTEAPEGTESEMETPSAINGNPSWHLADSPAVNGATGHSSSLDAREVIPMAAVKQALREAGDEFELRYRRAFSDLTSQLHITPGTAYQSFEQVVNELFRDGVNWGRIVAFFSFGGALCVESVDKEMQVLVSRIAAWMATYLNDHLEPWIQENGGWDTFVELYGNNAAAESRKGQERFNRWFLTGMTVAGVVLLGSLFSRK

Sequence of Apoptosis regulator Bcl-2 (Homo sapiens) (P10415 whole entry): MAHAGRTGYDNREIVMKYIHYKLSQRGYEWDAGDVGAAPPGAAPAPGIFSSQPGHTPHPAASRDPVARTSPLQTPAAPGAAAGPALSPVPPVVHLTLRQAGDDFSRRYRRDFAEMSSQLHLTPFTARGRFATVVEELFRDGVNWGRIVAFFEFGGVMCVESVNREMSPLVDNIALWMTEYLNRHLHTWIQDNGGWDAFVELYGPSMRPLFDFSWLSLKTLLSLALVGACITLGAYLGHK

Activity [1]	GI50 (HL-60) [µM]	IC50 (Bcl-2-like protein 2) [µM]	Activity [2]	SMILES
inactive	9.43	8.09	inactive	CCCCc1c(-c2ccccc2Oc2ccccc2)ncn1CCc1ccccc1OC
inactive	13	26.9	inactive	CCCCc1c(-c2ccccc2OC)ncn1Cc1cccc(-c2ccccc2)c1
inactive	12.5	14	inactive	CCCc1c(-c2ccccc2Oc2ccccc2)ncn1Cc1ccccc1OC
